According to ChEMBL document CHEMBL1921722, “In vitro and in vivo evaluation of select kahalalide F analogs with antitumor and antifungal activities” (Bioorg Med Chem, 2011):
pIC50: −log10 of the molar value. ≈ marks a conversion by molar mass, not a printed value. Calls of active or inactive are those of the source. The rule behind the calls is not given here.

What was measured:
[1] = tested on: OVCAR-5; experiment: Cytotoxicity against human OVCAR5 cells assessed as cell growth at 8 nM by sulforhodamine B assay relative to control; format: functional; details: read-out: Activity
[2] = tested on: Pseudomonas aeruginosa; experiment: Antimicrobial activity against Pseudomonas aeruginosa ATCC 27853 by CLSI method; format: functional, organism-based
[3] = tested on: COLO 205; experiment: Cytotoxicity against human COLO205 cells assessed as cell growth at 80 nM by sulforhodamine B assay relative to control; format: functional; details: read-out: Activity
Method in brief: (§1)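 Run at NCI in the DTP 60-cell-line human tumor panel by standard procedure. Compounds were first screened at a single concentration, then tested at five tenfold-spaced concentrations. GI50 is the concentration reducing treated-cell growth to half that of untreated controls; TGI is the concentration completely halting growth.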

[4] = tested on: K562; experiment: Cytotoxicity against human K562 cells assessed as cell growth at 8 nM by sulforhodamine B assay relative to control; format: functional; details: read-out: Activity
[5] = tested on: SNB-75; experiment: Cytotoxicity against human SNB75 cells assessed as cell growth at 80 nM by sulforhodamine B assay relative to control; format: functional; details: read-out: Activity
[6] = tested on: SK-MEL-2; experiment: Cytotoxicity against human SK-MEL-2 cells by sulforhodamine B assay; format: functional
Method in brief: (§2)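 NCI Developmental Therapeutics Program 60-cell-line human tumor panel screen, run at NCI. A single-concentration pre-screen was followed by a five-concentration dose-response in 10-fold steps. GI50 is the concentration that reduces growth of treated cells to half that of untreated control cells. TGI is the concentration that completely halts growth.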

[7] = tested on: SF-268; experiment: Cytotoxicity against human SF268 cells assessed as cell growth at 8 nM by sulforhodamine B assay relative to control; format: functional; details: read-out: Activity
[8] = tested on: T47D; experiment: Cytotoxicity against human T47D cells assessed as cell growth at 800 nM by sulforhodamine B assay relative to control; format: functional; details: read-out: Activity
[9] = tested on: SW-620; experiment: Cytotoxicity against human SW620 cells assessed as cell growth at 800 nM by sulforhodamine B assay relative to control; format: functional; details: read-out: Activity
[10] = tested on: OVCAR-4; experiment: Cytotoxicity against human OVCAR4 cells assessed as cell growth at 80 nM by sulforhodamine B assay relative to control; format: functional; details: read-out: Activity
[11] = tested on: A549; experiment: Cytotoxicity against human A549 cells assessed as cell growth at 800 nM by sulforhodamine B assay relative to control; format: functional; details: read-out: Activity; method in brief: as §1
[12] = tested on: COLO 205; experiment: Cytotoxicity against human COLO205 cells by sulforhodamine B assay; format: functional; method in brief: as §1
[13] = tested on: TK-10; experiment: Cytotoxicity against human TK10 cells by sulforhodamine B assay; format: functional; method in brief: as §2
[14] = tested on: HCT-116; experiment: Cytotoxicity against human HCT116 cells assessed as cell growth at 800 nM by sulforhodamine B assay relative to control; format: functional; details: read-out: Activity
[15] = tested on: 786-0; experiment: Cytotoxicity against human 786-0 cells assessed as cell growth at 80 uM by sulforhodamine B assay relative to control; format: functional; details: read-out: Activity; method in brief: as §1
[16] = tested on: HOP-62; experiment: Cytotoxicity against human HOP62 cells assessed as cell growth at 80 uM by sulforhodamine B assay relative to control; format: functional; details: read-out: Activity
[17] = tested on: MDA-MB-435; experiment: Cytotoxicity against human MDA-MB-435 cells assessed as cell growth at 800 nM by sulforhodamine B assay relative to control; format: functional; details: read-out: Activity
[18] = tested on: A549; experiment: Cytotoxicity against human A549 cells assessed as cell growth at 8 nM by sulforhodamine B assay relative to control; format: functional; details: read-out: Activity; method in brief: as §1
[19] = tested on: OVCAR-4; experiment: Cytotoxicity against human OVCAR4 cells assessed as cell growth at 800 nM by sulforhodamine B assay relative to control; format: functional; details: read-out: Activity
[20] = tested on: 786-0; experiment: Cytotoxicity against human 786-0 cells assessed as cell growth at 8 nM by sulforhodamine B assay relative to control; format: functional; details: read-out: Activity; method in brief: as §1
[21] = tested on: SF-539; experiment: Cytotoxicity against human SF539 cells assessed as cell growth at 8 nM by sulforhodamine B assay relative to control; format: functional; details: read-out: Activity
[22] = tested on: Hs-578T; experiment: Cytotoxicity against human Hs578T cells assessed as cell growth at 8 nM by sulforhodamine B assay relative to control; format: functional; details: read-out: Activity
[23] = tested on: UACC-62; experiment: Cytotoxicity against human UACC62 cells by sulforhodamine B assay; format: functional; method in brief: as §2
[24] = tested on: OVCAR-3; experiment: Cytotoxicity against human OVCAR3 cells assessed as cell growth at 80 uM by sulforhodamine B assay relative to control; format: functional; details: read-out: Activity
[25] = tested on: SK-MEL-2; experiment: Cytotoxicity against human SK-MEL-2 cells assessed as cell growth at 80 nM by sulforhodamine B assay relative to control; format: functional; details: read-out: Activity
[26] = tested on: UACC-257; experiment: Cytotoxicity against human UACC257 cells assessed as cell growth at 8 nM by sulforhodamine B assay relative to control; format: functional; details: read-out: Activity
[27] = tested on: SN12C; experiment: Cytotoxicity against human SN12C cells assessed as cell growth at 8 uM by sulforhodamine B assay relative to control; format: functional; details: read-out: Activity
[28] = tested on: NCI-H322M; experiment: Cytotoxicity against human NCI-H322M cells by sulforhodamine B assay; format: functional; method in brief: as §2
[29] = tested on: HCT-15; experiment: Cytotoxicity against human HCT15 cells assessed as cell growth at 8 uM by sulforhodamine B assay relative to control; format: functional; details: read-out: Activity
[30] = tested on: IGROV-1; experiment: Cytotoxicity against human IGROV1 cells assessed as cell growth at 8 nM by sulforhodamine B assay relative to control; format: functional; details: read-out: Activity
[31] = tested on: SF-295; experiment: Cytotoxicity against human SF295 cells assessed as cell growth at 8 uM by sulforhodamine B assay relative to control; format: functional; details: read-out: Activity
[32] = tested on: ACHN; experiment: Cytotoxicity against human ACHN cells assessed as cell growth at 8 uM by sulforhodamine B assay relative to control; format: functional; details: read-out: Activity; method in brief: as §1
[33] = tested on: NCI-H23; experiment: Cytotoxicity against human NCI-H23 cells assessed as cell growth at 8 uM by sulforhodamine B assay relative to control; format: functional; details: read-out: Activity
[34] = tested on: UACC-257; experiment: Cytotoxicity against human UACC257 cells assessed as cell growth at 80 nM by sulforhodamine B assay relative to control; format: functional; details: read-out: Activity
[35] = tested on: NCI/ADR-RES; experiment: Cytotoxicity against human NCI/ADR-RES cells assessed as cell growth at 800 nM by sulforhodamine B assay relative to control; format: functional; details: read-out: Activity
[36] = tested on: Candida albicans; experiment: Antimicrobial activity against Candida albicans ATCC 90028 by CLSI method; format: functional, organism-based
[37] = tested on: SF-295; experiment: Cytotoxicity against human SF295 cells assessed as cell growth at 8 nM by sulforhodamine B assay relative to control; format: functional; details: read-out: Activity
[38] = tested on: SK-OV-3; experiment: Cytotoxicity against human SKOV3 cells assessed as cell growth at 8 nM by sulforhodamine B assay relative to control; format: functional; details: read-out: Activity
[39] = tested on: HT-29; experiment: Cytotoxicity against human HT-29 cells assessed as cell growth at 80 uM by sulforhodamine B assay relative to control; format: functional; details: read-out: Activity
[40] = tested on: LOX IMVI; experiment: Cytotoxicity against human LOXIMVI cells assessed as cell growth at 80 nM by sulforhodamine B assay relative to control; format: functional; details: read-out: Activity
[41] = tested on: M14; experiment: Cytotoxicity against human M14 cells assessed as cell growth at 80 nM by sulforhodamine B assay relative to control; format: functional; details: read-out: Activity
[42] = tested on: NCI-H226; experiment: Cytotoxicity against human NCI-H226 cells assessed as cell growth at 80 nM by sulforhodamine B assay relative to control; format: functional; details: read-out: Activity

`C/C=C1\NC(=O)[C@H](Cc2ccccc2)NC(=O)[C@@H](C(C)C)NC(=O)[C@@H]([C@@H](C)CC)NC(=O)[C@H](NC(=O)[C@H](NC(=O)[C@H](CCCNCc2ccc(N3CCOCC3)cc2)NC(=O)[C@H]2CCCN2C(=O)[C@H](NC(=O)[C@@H](NC(=O)[C@@H](NC(=O)[C@H](NC(=O)CCCC(C)C)C(C)C)[C@@H](C)O)C(C)C)C(C)C)[C@@H](C)CC)[C@@H](C)OC(=O)[C@H](C(C)C)NC1=O` was tested, and the growth at 0.008 µM [1] was 97%, the Activity [2] was “inactive” and the growth at 0.08 µM [3] was 95%. The growth at 0.008 µM [4] was 103%, the growth at 0.08 µM [5] was 113% and the GI50 [6] was 1.51 µM. For the same molecule, the TGI ([6]; read-out: pTGI (converted)) was 2.88 µM, the growth at 0.008 µM [7] was 98% and the growth at 0.8 µM [8] was -23%. It also gave a growth at 0.8 µM [9] of 75%, a growth at 0.08 µM [10] of 102% and a growth at 0.8 µM [11] of -40%. The GI50 ([12]; read-out: GI50) was 0.152 µM, the GI50 ([12]; read-out: pGI50 (converted)) was 0.151 µM and the GI50 [13] was 1.48 µM. The LC50 [13] was 5.37 µM, the TGI ([13]; read-out: pTGI (converted)) was 2.82 µM and the growth at 0.8 µM [14] was 104%. For the same molecule, the growth at 80 µM [15] was -66%, the growth at 80 µM [16] was -55% and the growth at 0.8 µM [17] was 94%. The growth at 0.008 µM [18] was 99%, the growth at 0.8 µM [19] was 79% and the growth at 0.008 µM [20] was 103%. For the same molecule, the growth at 0.008 µM [21] was 101%, the growth at 0.008 µM [22] was 109% and the GI50 [23] was 1.35 µM. The LC50 [23] was 4.27 µM, the TGI ([23]; read-out: pTGI (converted)) was 2.4 µM and the growth at 80 µM [24] was -50%. The growth at 0.08 µM [25] was 101%, the growth at 0.008 µM [26] was 101% and the growth at 8 µM [27] was -47%. It also gave a GI50 ([28]; read-out: GI50) of 0.133 µM, a TGI ([28]; read-out: TGI) of 0.264 µM and a GI50 ([28]; read-out: pGI50 (converted)) of 0.132 µM. For the same molecule, the TGI ([28]; read-out: pTGI (converted)) was 0.263 µM, the growth at 8 µM [29] was -82% and the growth at 0.008 µM [30] was 104%. For the same molecule, the growth at 8 µM [31] was -40%, the growth at 8 µM [32] was -84% and the growth at 8 µM [33] was -63%. The growth at 0.08 µM [34] was 103%, the growth at 0.8 µM [35] was 85% and the pIC50 [36] was 5.24. The MFC [36] was > 20 µM, the MIC [36] was 20 µM (≈ 33.1 µg/mL) and the growth at 0.008 µM [37] was 107%. For the same molecule, the growth at 0.008 µM [38] was 107%, the growth at 80 µM [39] was 8% and the growth at 0.08 µM [40] was 100%. For the same molecule, the growth at 0.08 µM [41] was 97% and the growth at 0.08 µM [42] was 107%.
